{"source": "ChEMBL document CHEMBL1122723", "about": "“Potential antitumor agents: synthesis and biological properties of aliphatic amino acid 9-hydroxyellipticinium derivatives” (1984)", "key": {"Mus musculus [1]": {"tested_on": "Mus musculus", "experiment": "Percent Increase in life span (ILS) over controls (10e5 L1210 leukemia cells) at LD0/2 by ip administration of the drug into mouse (single injection 2 hr after cell grafting)", "type": "functional", "outline": "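DBA/2 mice were inoculated with 10⁵ L1210 cells and then given one intraperitoneal dose at LD0/2, the LD0 being the highest nonlethal single ip dose. Life span was compared with untreated controls as ILS = (T − C)/C × 100. ILS > 25% was counted as a significant antitumor effect.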"}, "Mus musculus [2]": {"tested_on": "Mus musculus", "experiment": "Compound tested in vivo for highest […] administered intraperitoneally that reduces the L1210 leukemia cell growth", "type": "functional", "outline": "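Highest nonlethal dose (LD0) found for each compound after one intraperitoneal injection into DBA/2 mice.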"}, "Salmonella typhimurium": {"tested_on": "Salmonella typhimurium", "experiment": "Compound was evaluated for the effective dose, as compared to controls against Salmonella typhimurium TA98", "conditions": "read-out: ED50 (the source's name)"}, "Nucleic Acid": {"tested_on": "Nucleic Acid", "experiment": "Apparent binding constant (Kapp) for calf thymus DNA was measured by competition with ethidium bromide", "type": "nucleic-acid assay", "conditions": "Bos taurus", "outline": "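Calf thymus DNA binding measured by ethidium bromide competition in 0.2 M Tris-HCl buffer, pH 7.40. Apparent binding constants were derived from Scatchard plots.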"}, "L1210": {"tested_on": "L1210", "experiment": "Dose that reduces the L1210 leukemia cell growth in vitro by 50% after 48 hr as compared to controls", "type": "functional", "conditions": "Mus musculus, L1210, 48 h; read-out: ID50 (the source's name)", "outline": "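L1210 leukemia cells were grown in vitro with graded drug doses for 48 h. ID50 is the dose that reduces cell growth by 50% versus controls, read from a regression line of % growth inhibition against log dose. 50% inhibition corresponds to a twofold increase in generation time.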"}, "Escherichia coli": {"tested_on": "Escherichia coli", "experiment": "Compound was evaluated for the effective dose, as compared to controls against Escherichia coli BL 101", "type": "functional", "conditions": "read-out: ED50 (the source's name)", "outline": "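Bacteriostatic test on E. coli BL 101, a quaternary-ammonium-sensitive strain, and on Salmonella typhimurium TA 98. Inocula from master plates were grown overnight at 37 °C and diluted 1000-fold in the same medium. Cultures were shaken at 37 °C, with drugs added after 2 h of growth at graded concentrations. Growth was followed by turbidity at 650 nm. ED50 is the dose halving growth rate versus controls, from a regression of % inhibition on log dose.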"}}, "data": [{"compound": "Cc1c2cc[n+](C)cc2c(C)c2c1[nH]c1ccc(O)c(/N=C/C(=O)O)c12", "values": [{"measurement": "ILS", "setting": "Mus musculus [1]", "result": 0}, {"measurement": "LD0", "setting": "Mus musculus [2]", "result": 20, "unit": "mg/kg"}, {"measurement": "EC50", "setting": "Salmonella typhimurium", "result": 100, "unit": "µM"}, {"measurement": "K app", "setting": "Nucleic Acid", "result": 80000, "unit": "M⁻¹"}, {"measurement": "IC50", "setting": "L1210", "result": 0.54, "unit": "µM"}, {"measurement": "EC50", "setting": "Escherichia coli", "result": 3.15, "unit": "µM"}]}, {"compound": "Cc1c2cc[n+](C)cc2c(C)c2c1[nH]c1ccccc12", "values": [{"measurement": "ILS", "setting": "Mus musculus [1]", "result": 22}, {"measurement": "LD0", "setting": "Mus musculus [2]", "result": 12.5, "unit": "mg/kg"}, {"measurement": "K app", "setting": "Nucleic Acid", "result": 230000, "unit": "M⁻¹"}]}, {"compound": "C/C(=N\\c1c(O)ccc2[nH]c3c(C)c4cc[n+](C)cc4c(C)c3c12)C(=O)O", "values": [{"measurement": "ILS", "setting": "Mus musculus [1]", "result": 23}, {"measurement": "LD0", "setting": "Mus musculus [2]", "result": 20, "unit": "mg/kg"}, {"measurement": "EC50", "setting": "Salmonella typhimurium", "result": 50.3, "unit": "µM"}, {"measurement": "K app", "setting": "Nucleic Acid", "result": 470000, "unit": "M⁻¹"}, {"measurement": "IC50", "setting": "L1210", "result": 0.2, "unit": "µM"}, {"measurement": "EC50", "setting": "Escherichia coli", "result": 1.95, "unit": "µM"}]}, {"compound": "Cc1c2cc[n+](C)cc2c(C)c2c1[nH]c1ccc(O)cc12", "note": "[ELLIPTINIUM]", "values": [{"measurement": "ILS", "setting": "Mus musculus [1]", "result": 53}, {"measurement": "LD0", "setting": "Mus musculus [2]", "result": 5, "unit": "mg/kg"}, {"measurement": "K app", "setting": "Nucleic Acid", "result": "1.3e+06", "unit": "M⁻¹"}, {"measurement": "IC50", "setting": "L1210", "result": 0.05, "unit": "µM"}, {"measurement": "EC50", "setting": "Escherichia coli", "result": 3.55, "unit": "µM"}]}, {"compound": "Cc1c2cc[n+](C)cc2c(C)c2c1[nH]c1ccc(O)c(/N=C(/C(=O)O)C(C)C)c12", "values": [{"measurement": "ILS", "setting": "Mus musculus [1]", "result": 31.5}, {"measurement": "LD0", "setting": "Mus musculus [2]", "result": 15, "unit": "mg/kg"}, {"measurement": "EC50", "setting": "Salmonella typhimurium", "result": 1.65, "unit": "µM"}, {"measurement": "K app", "setting": "Nucleic Acid", "result": 210000, "unit": "M⁻¹"}, {"measurement": "IC50", "setting": "L1210", "result": 0.31, "unit": "µM"}, {"measurement": "EC50", "setting": "Escherichia coli", "result": 0.18, "unit": "µM"}]}, {"compound": "Cc1c2cc[n+](C)cc2c(C)c2c1[nH]c1ccc(O)c(/N=C(\\CC(C)C)C(=O)O)c12", "values": [{"measurement": "ILS", "setting": "Mus musculus [1]", "result": 35}, {"measurement": "LD0", "setting": "Mus musculus [2]", "result": 10, "unit": "mg/kg"}, {"measurement": "EC50", "setting": "Salmonella typhimurium", "result": 2.35, "unit": "µM"}, {"measurement": "K app", "setting": "Nucleic Acid", "result": 260000, "unit": "M⁻¹"}, {"measurement": "IC50", "setting": "L1210", "result": 0.28, "unit": "µM"}, {"measurement": "EC50", "setting": "Escherichia coli", "result": 0.76, "unit": "µM"}]}]}
